The list is not random: actives were taken first. Their share in the collection is about 1.3%.
ANO1 block = inhibitors of mouse TMEM16A calcium-activated chloride channel; HEK293 TMEM16A/YFP iodide influx fluorescence, ionomycin; Q8BHY3; normalized B-score (activity score, 25-100; higher = stronger inhibition) at 10 µM; actives 1.2% (n = 310,000); AID 588511;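 active = ratio plate-corrected score three or more library SD toward inhibition, starting fluorescence score within five deviations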;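 also: score derived from kinetic fluorescence span divided by baseline fluorescence per well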
Target sequence (Q8BHY3 whole entry, looked up): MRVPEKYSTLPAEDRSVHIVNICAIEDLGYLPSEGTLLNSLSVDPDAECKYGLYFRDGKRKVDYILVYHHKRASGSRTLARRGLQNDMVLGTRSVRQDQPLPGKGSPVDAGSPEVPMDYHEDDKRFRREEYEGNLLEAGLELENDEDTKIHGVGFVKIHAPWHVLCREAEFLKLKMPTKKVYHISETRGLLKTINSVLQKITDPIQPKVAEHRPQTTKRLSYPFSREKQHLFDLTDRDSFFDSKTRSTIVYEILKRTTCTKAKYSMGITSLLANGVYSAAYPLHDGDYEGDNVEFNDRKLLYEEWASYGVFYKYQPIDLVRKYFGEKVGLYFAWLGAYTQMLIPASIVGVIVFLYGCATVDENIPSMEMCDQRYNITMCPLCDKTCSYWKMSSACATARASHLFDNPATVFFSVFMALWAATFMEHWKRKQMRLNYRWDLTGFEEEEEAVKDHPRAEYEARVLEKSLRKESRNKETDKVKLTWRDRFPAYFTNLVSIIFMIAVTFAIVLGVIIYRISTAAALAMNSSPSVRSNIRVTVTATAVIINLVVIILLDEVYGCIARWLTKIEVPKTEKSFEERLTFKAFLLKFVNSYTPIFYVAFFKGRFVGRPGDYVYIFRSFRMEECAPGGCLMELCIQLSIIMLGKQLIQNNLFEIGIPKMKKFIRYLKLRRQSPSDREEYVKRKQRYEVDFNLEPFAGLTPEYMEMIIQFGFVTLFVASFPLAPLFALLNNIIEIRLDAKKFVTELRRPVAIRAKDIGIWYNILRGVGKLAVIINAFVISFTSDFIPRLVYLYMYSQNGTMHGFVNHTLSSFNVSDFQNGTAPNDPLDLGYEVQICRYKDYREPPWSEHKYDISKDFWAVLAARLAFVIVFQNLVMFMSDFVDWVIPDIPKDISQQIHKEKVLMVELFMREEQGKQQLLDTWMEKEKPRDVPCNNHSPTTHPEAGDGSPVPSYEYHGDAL
TMEM16A act = activates or potentiates the mouse TMEM16A chloride channel. actives 0.3% (n = 340,000). B-score at 10 µM. AID 623877. HEK293 TMEM16A/YFP-H148Q/I152L, iodide quench fluorescence; stronger effect = lower value. Q8BHY3;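 active = fluorescence-ratio B-score plate-corrected deviation score at least 3 library SD below zero, with starting fluorescence score within 5 deviations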;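 also: channel opened by trigger with iodide after compound preincubation; score built on the fluorescence ratio of max minus min over baseline; more negative score means more quench and so TMEM16A activation or potentiation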
MT1-MMP act inh = blocks activation of human MT1-MMP; P50281; HT1080 RFP-PRO-GFP cells, GFP/RFP ratio fluorescence, overnight; percent of plate control window, DMSO zero; actives 0.061% (n = 360,000); GFP/RFP ratio change, % at 20 µM;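 active = GFP/RFP ratio change of at least 30% with cell ATP level not reduced by more than half and red fluorescence within 50% of control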
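Material – HT1080 RFP-PRO-GFP cells · Control set – DMSO wells and RFP-L50D-GFP cells · Incubation – overnight cell settling, then overnight compound exposure, 37 °C, 5% CO2 · Compound dosing – single-point 20 µM compound, 1% DMSO · Read-out – GFP/RFP fluorescence ratio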
DAGLB inhibitor = diacylglycerol lipase beta (human) inhibition; HEK293T DAGLB membrane lysate, EnzChek fluorogenic substrate; inhibition, % at 5.17 µM; actives 0.059% (n = 340,000); in the data active = inhibition above about 34%;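 also: 0% = enzyme with vehicle and 100% = wells lacking enzyme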
DAGLB inh conf = DAGLB (human) inhibition, confirmation screen | shares compounds with DAGLB inhibitor | HEK293T DAGLB membrane lysate, EnzChek fluorogenic substrate | inhibition, % at 5.17 µM | actives 73% (n = 190);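 active = mean inhibition over triplicate wells above a set limit taken from the primary lipase screen, cut at about 34% in these data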;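 also: 0% = DAGLB with DMSO and 100% = wells lacking DAGLB enzyme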
TMEM16A reconf = TMEM16A (mouse) chloride channel inhibition, re-confirmation; shares compounds with ANO1 block; HEK293 TMEM16A/YFP-H148Q, iodide quench fluorescence; ionomycin added to raise cell calcium; inhibition, % at 10 µM; actives 39% (n = 2,300); AID 652189;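 active = mean duplicate percent inhibition, scaled so buffer wells are 0 and the reference blocker 100, over three buffer SD above buffer mean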
TMEM16A Ca cntr = alters calcium mobilization in TMEM16A HEK293 cells, counter-screen | shares compounds with ANO1 block | TMEM16A/YFP HEK293, Fluo4 calcium mobilization | calcium response (% of ionomycin), % at 10 µM | actives 2% (n = 2,300) | AID 652231;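 active = duplicate-averaged calcium signal over 20% of the ionomycin maximum, relative to buffer baseline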;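 also: each well's signal is peak minus trough fluorescence divided by its pre-addition baseline; 0% = buffer wells and 100% = ionomycin wells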
YFP-HEK293 quench = counter-screen for TMEM16A inhibitors: effect in parental YFP-HEK293 cells; iodide YFP quench, ionomycin; shares compounds with ANO1 block; YFP ratio F(max-min)/F0 at 10 µM; 2,300 tested, under 10 active;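 active = yellow fluorescent protein signal ratio exceeding the buffer control mean by over 5 SD of those controls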;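 also: ratio is mean of duplicate wells from kinetic YFP trace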
ClC-1 inh = blocks the rat ClC-1 voltage-dependent chloride channel; shares compounds with ANO1 block; CHO ClC-1-YFP, iodide influx fluorescence quench; iodide control reads 0, buffer control 100; ratio percent, % at 10 µM; 2,300 tested, under 10 active;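 active = duplicate-mean ratio percent above the mean of iodide-only control wells, which defines zero, plus 5 of their SD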;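 also: higher percent means stronger block of ClC-1 iodide influx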
* marks the source's active call; other numbers are inactive results; i = inactive; x = no result given.

SMILES | ANO1 block | TMEM16A act | MT1-MMP act inh | DAGLB inhibitor | others
O=C(COC(=O)c1cccc(O)c1)Nc1ccc(Cl)cc1C(=O)c1ccccc1 | i | i | 3 | -7
CC(C)=CCc1c(O)cc2c(c1O)C(=O)CC(c1ccc(O)cc1)O2 (stereo not given) | 100* | i | 3 | -3 | TMEM16A reconf=i;TMEM16A Ca cntr=i;YFP-HEK293 quench=-0.95;ClC-1 inh=-16
CCCCn1c(O)c(C(C)=NCCN2CCCCC2)c(=O)[nH]c1=O | i | i | -12 | 0 | TMEM16A reconf=i;TMEM16A Ca cntr=i;YFP-HEK293 quench=-0.96;ClC-1 inh=1
[O-]c1ccccc1-[n+]1c(-c2ccccc2)cc(-c2ccccc2)cc1-c1ccccc1 | 100* | i | -5 | 5
N[C@@]1(C(=O)O)CC[C@@H](C(=O)O)C1 | i | i | -1 | 1
Cc1ccccc1CCNCc1cc2cccc(C)c2[nH]c1=O | i | i | x | -4
Nc1ccccc1-[n+]1c(-c2ccccc2)cc(-c2ccccc2)cc1-c1ccccc1 | i | -9* | -9 | 2
CC1(C)CSC(=NCc2ccccc2)N1 | i | -6.4* | -4 | 0
COc1ccc(OC)c(-n2c(O)c(/C=C3\C=Nc4ccccc43)c(=O)[nH]c2=O)c1 | i | i | -3 | 3
CC1Oc2cc3c(-c4c(O)cc(O)c5c(O)c6c(cc45)OC(C)C(C)C6=O)c(O)cc(O)c3c(O)c2C(=O)C1C (stereo not given) | i | -9.1* | -9 | 26
CC(C)OC(=O)C1C2c3ccccc3C(c3ccccc32)C1C(=O)O (stereo not given) | i | i | 1 | 0
Nc1c(Cl)cc([N+](=O)[O-])cc1Cl | i | i | -10 | -4
CCCCCCCn1c(=O)c(C(=O)Nc2cnccn2)c(O)c2ccccc21 | i | i | -10 | 2
Cc1oc2ccc(OC(=O)N(C)C)cc2c1C(=O)OC(C)C | i | i | -3 | -7
CSc1ccc(C(=O)C2CCCN(Cc3cccnc3)C2)cc1 (stereo not given) | i | i | -4 | -2
CC(C)N1OC2CC1c1nc3ccccc3n1C2 (stereo not given) | 25* | i | 2 | -1 | TMEM16A reconf=i;TMEM16A Ca cntr=i;YFP-HEK293 quench=-1.1;ClC-1 inh=-18
CC12CC1(C)C(=O)N(c1cc(Cl)cc(Cl)c1)C2=O (stereo not given) | x | i | 3 | -3
COCCCNC(=O)c1c(N)n(Cc2ccco2)c2nc3ccccc3nc12 | i | i | -34 | x
CNc1ccc2oc(C[C@H]3O[C@@]4(CC[C@H]3C)O[C@H]([C@H](C)C(=O)c3ccc[nH]3)[C@H](C)C[C@H]4C)nc2c1C(=O)O | 100* | -37* | -10 | 15
COc1ccc(NC2Oc3cc4c(cc3C(c3cc(OC)c(OC)c(OC)c3)C2C)OCO4)cc1 (stereo not given) | x | i | 17 | -3
Cc1ccc(N)c(C(=O)c2ccc(Br)cc2)c1 | 100* | i | -3 | -9 | TMEM16A reconf=i;TMEM16A Ca cntr=i;YFP-HEK293 quench=-1.2;ClC-1 inh=-7
Fc1ccc(N2Cc3ccccc3-n3nncc3C2)cc1 | x | x | 7 | x
COc1cccc(C(c2nnnn2C(C)(C)C)N2CCC3(CC2)C(=O)NCN3c2ccccc2)c1OC (stereo not given) | x | x | -2 | x
Oc1ccccc1-[n+]1c(-c2ccccc2)cc(-c2ccccc2)cc1-c1ccccc1 | i | i | -14 | 6
Cc1ccccc1-[n+]1c(-c2ccccc2)cc(-c2ccccc2)cc1-c1ccccc1 | 100* | i | 3 | 4
SMILES | ANO1 block | TMEM16A act | MT1-MMP act inh | DAGLB inhibitor | others
CC(C)NC(=O)Cn1cc(C(=O)c2ccccc2F)c2ccccc21 | i | -5.3* | 0 | -10
O=C(Oc1c(Cl)cc(Cl)c2ccccc12)N1CCCCC1 | 100* | i | 0 | -21 | TMEM16A reconf=i;TMEM16A Ca cntr=i;YFP-HEK293 quench=-1;ClC-1 inh=-10
C[C@]12CCC3C(CC[C@@H]4[C@H]5O[C@H]5CC[C@]34C)C1CC[C@@H]2O (stereo not given in full) | x | i | 4 | -3
O=C(NCCN1CCC2(CC1)C(=O)NCN2c1cccc(F)c1)c1ccc2ccccc2c1 | x | x | -7 | x
C[C@]12CC[C@@H](O)CC1=CC(=O)C1C2CC[C@]2(C)C(=O)CCC12 (stereo not given in full) | x | i | 2 | -4
CC1(C)C[C@H]2C=C(C=O)[C@]3(C=O)C[C@]3(C)[C@H]2C1 | 100* | i | -10 | 7
CCCCCn1c(=O)c(C(=O)Nc2cnccn2)c(O)c2ccccc21 | i | -6.5* | -8 | 0
COc1nc(NCC2CCCO2)nc(N2CC3CC(C2)c2cccc(=O)n2C3)n1 (stereo not given) | i | i | 1 | -1
O=[N+]([O-])c1cc(O)c(O)c([N+](=O)[O-])c1 | i | i | 9 | 42* | DAGLB inh conf=33
CCOC(=O)c1c(-c2ccc(OC)cc2)oc2ccc(OC(=O)N(C)C)cc12 | 100* | i | -7 | -9 | TMEM16A reconf=i;TMEM16A Ca cntr=i;YFP-HEK293 quench=-1.2;ClC-1 inh=-12
COC(=O)C1C2c3ccccc3C(c3ccccc32)C1C(=O)OC (stereo not given) | i | -8.8* | -1 | -4
CCCNC(=O)c1c(N)n(Cc2ccco2)c2nc3ccccc3nc12 | i | x | x | x | TMEM16A reconf=i;TMEM16A Ca cntr=i;YFP-HEK293 quench=-1;ClC-1 inh=-6
CCN1C(=O)C(=Cc2ccc(N3CCOCC3)o2)C(=O)N(CC)C1=S | i | -5.5* | -104 | -1
CC(CC(C)(C)N1CC1)=NNC(=O)Nc1cccc2ccccc12 | x | i | 2 | -1
CCOc1ccc(-n2c(O)c(/C=C3\C=Nc4ccccc43)c(=O)[nH]c2=O)cc1 | i | i | -8 | 4 | TMEM16A reconf=22%*;TMEM16A Ca cntr=40%*;YFP-HEK293 quench=-0.82;ClC-1 inh=4
O=C(NCC1=C(c2cccc3ccccc23)C[C@@H]2CC[C@H]1N2Cc1ccco1)c1ccc([N+](=O)[O-])cc1 | x | x | 0 | 1
O=C(Cc1ccccc1)N1CCN(Cc2ccccc2Cl)CC1 | 25* | i | 1 | -10 | TMEM16A reconf=i;TMEM16A Ca cntr=i;YFP-HEK293 quench=-0.98;ClC-1 inh=-10
O=C(Nc1ccc(OC(=O)N2CCCCC2)cc1)N1CCOCC1 | i | i | -3 | -3

From PubChem
